Source: ChEMBL document CHEMBL3425440, “ent-Kaurane Diterpenoids from Chinese Liverworts and Their Antitumor Activities through Michael Addition As Detected in Situ by a Fluorescence Probe” (J Med Chem, 2015)

Key:
[1] = Cytotoxicity against human HL60 cells assessed as cell viability after 24 hrs by MTT assay; format: functional, cell-based; conditions: HL-60, 24 h
How it was run: (§1)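 Cells grown to about 50−70% confluence at 37 °C, 5% CO2, then exposed to compounds 24 h (DMSO vehicle control, cisplatin positive control). MTT (5 mg/mL stock) added for 4 h, formazan dissolved in DMSO, absorbance read at 570 nm. IC50 derived from percent viability; at least three independent experiments, mean ± SD.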

[2] = Cytotoxicity against human T24 cells assessed as cell viability after 24 hrs by MTT assay; format: functional, cell-based; conditions: T-24, 24 h; how it was run: as §1
[3] = Cytotoxicity against human RWPE1 cells assessed as cell viability after 24 hrs by MTT assay; format: cell-based; conditions: RWPE-1, 24 h; how it was run: as §1
[4] = Cytotoxicity against human SKOV3 cells assessed as cell viability after 24 hrs by MTT assay; format: functional, cell-based; conditions: SK-OV-3, 24 h; how it was run: as §1
[5] = Cytotoxicity against human Saos2 cells assessed as cell viability after 24 hrs by MTT assay; format: functional, cell-based; conditions: SAOS-2, 24 h; how it was run: as §1
[6] = Cytotoxicity against human PC3 cells assessed as cell viability after 24 hrs by MTT assay; format: functional, cell-based; conditions: PC-3, 24 h; how it was run: as §1
NCI-H1299 = experiment: Cytotoxicity against human NCI-H1299 cells assessed as cell viability after 24 hrs by MTT assay; format: functional, cell-based; conditions: NCI-H1299, 24 h; how it was run: as §1
MDA-MB-231 = experiment: Cytotoxicity against human MDA-MB-231 cells assessed as cell viability after 24 hrs by MTT assay; format: functional, cell-based; conditions: MDA-MB-231, 24 h; how it was run: as §1
K562 = experiment: Cytotoxicity against human K562 cells assessed as cell viability after 24 hrs by MTT assay; format: functional, cell-based; conditions: K562, 24 h; how it was run: as §1
[7] = Cytotoxicity against human A172 cells assessed as cell viability after 24 hrs by MTT assay; format: functional, cell-based; conditions: A 172, 24 h; how it was run: as §1
LoVo = experiment: Cytotoxicity against human LoVo cells assessed as cell viability after 24 hrs by MTT assay; format: functional, cell-based; how it was run: as §1
DU-145 = experiment: Cytotoxicity against human DU145 cells assessed as cell viability after 24 hrs by MTT assay; format: functional, cell-based; conditions: DU-145, 24 h; how it was run: as §1
LNCaP = experiment: Cytotoxicity against human LNCAP cells assessed as cell viability after 24 hrs by MTT assay; format: functional, cell-based; how it was run: as §1
[8] = Cytotoxicity against human SH-SY5Y cells assessed as cell viability after 24 hrs by MTT assay; format: functional, cell-based; how it was run: as §1

SMILES	IC50 [1] [µM]	IC50 [2] [µM]	IC50 [3] [µM]	IC50 [4] [µM]	IC50 [5] [µM]	IC50 [6] [µM]	IC50 (NCI-H1299) [µM]	IC50 (MDA-MB-231) [µM]	IC50 (K562) [µM]	IC50 [7] [µM]	IC50 (LoVo) [µM]	IC50 (DU-145) [µM]	IC50 (LNCaP) [µM]	IC50 [8] [µM]
C=C1[C@@H]2CC[C@H]3[C@]4(C)CCCC(C)(C)[C@H]4C[C@@H](O)[C@]3(C2)[C@H]1O	> 50	> 50	> 50	> 50	> 50	> 50	> 50	> 50	> 50	> 50	> 50	> 50	> 50	> 50
C[C@H]1C(=O)[C@@]23CC[C@@H]4C(C)(C)CCC[C@@]4(C)[C@@H]2[C@@H](O)C[C@@H]1C3	> 50	> 50	> 50	> 50	> 50	> 50	> 50	> 50	> 50	> 50	> 50	> 50	> 50	> 50
C=C1[C@@H]2CC[C@@H]3[C@@](CC[C@@H]4C(C)(C)CC[C@H](O)[C@]43C)(C2)[C@H]1O	> 50	> 50	> 50	> 50	> 50	> 50	> 50	> 50	> 50	> 50	> 50	> 50	> 50	> 50
C=C1C[C@]23C[C@H]1CC[C@H]2[C@@]1(C)[C@H](C[C@H]3O)C(C)(C)CC[C@@H]1O	> 50	> 50	> 50	> 50	> 50	> 50	> 50	> 50	> 50	> 50	> 50	> 50	> 50	> 50
C=C1[C@@H]2CC(=O)[C@H]3[C@]4(C)CCCC(C)(C)[C@H]4[C@@H](O)[C@@H](O)[C@]3(C2)[C@@H]1O	> 50	> 50	> 50	> 50	> 50	> 50	> 50	> 50	> 50	> 50	> 50	> 50	> 50	> 50
C[C@H]1C(=O)[C@@]23CC[C@@H]4[C@@](C)(C=O)CCC[C@@]4(C)C2=CC[C@]1(O)C3	> 50	> 50	> 50	> 50	> 50	> 50	> 50	> 50	> 50	> 50	> 50	> 50	> 50	> 50
C=C1[C@@H]2CC[C@H]3[C@]4(C)CCCC(C)(C)[C@H]4CC[C@]3(C2)[C@@H]1O	> 50	> 50	> 50	> 50	> 50	> 50	> 50	> 50	> 50	> 50	> 50	> 50	> 50	> 50
C=C1C(=O)[C@@]23CC[C@@H]4[C@](C)(CO)CCC[C@@]4(C)C2=CC[C@]1(O)C3	6.7	13.2	13.2	11.3	15.8	6.6	19	15.5	10.4	13	18.4	8.3	12.8	4.9
C=C1C[C@@]23CC[C@H]4[C@@](C)(CCC[C@]4(C)C(=O)O)[C@@H]2CC[C@@H]1C3	> 50	> 50	> 50	> 50	> 50	> 50	> 50	> 50	> 50	> 50	> 50	> 50	> 50	> 50
C=C1[C@@H]2CC[C@]3(O)[C@@](CC[C@@H]4C(C)(C)CCC[C@]43C)(C2)[C@@H]1O	> 50	> 50	> 50	> 50	> 50	> 50	> 50	> 50	> 50	> 50	> 50	> 50	> 50	> 50
C[C@H]1C(=O)[C@@]23CC[C@@H]4C(C)(C)CCC[C@@]4(C)C2=CC[C@]1(O)C3	> 50	> 50	> 50	> 50	> 50	> 50	> 50	> 50	> 50	> 50	> 50	> 50	> 50	> 50
C[C@@H]1C(=O)[C@H]2C[C@]1(O)CC1=C2[C@]2(C)CCC[C@@](C)(CO)[C@H]2CC1	> 50	> 50	> 50	> 50	> 50	> 50	> 50	> 50	> 50	> 50	> 50	> 50	> 50	> 50
C=C1C(=O)[C@@]23CC[C@@H]4C(C)(C)CCC[C@@]4(C)[C@@H]2[C@@H](O)C[C@@H]1C3	0.9	2.1	5.2	1.7	1.4	1.9	2.6	4.8	1.5	3.2	1.4	4.5	2.5	0.7
C=C1[C@@H]2CC[C@H]3[C@]4(C)CCC[C@@](C)(CO)[C@H]4CC[C@]3(C2)[C@@H]1O	> 50	> 50	> 50	> 50	> 50	> 50	> 50	> 50	> 50	> 50	> 50	> 50	> 50	> 50
C=C1[C@@H]2CC[C@H]3[C@]4(C)CCCC(C)(C)[C@H]4C[C@@H](O)[C@]3(C2)[C@@H]1O	> 50	> 50	> 50	> 50	> 50	> 50	> 50	> 50	> 50	> 50	> 50	> 50	> 50	> 50
C=C1[C@@H](O)[C@@]23CC[C@@H]4C(C)(C)CCC[C@@]4(C)[C@@H]2CC[C@@H]1[C@H]3O	> 50	> 50	> 50	> 50	> 50	> 50	> 50	> 50	> 50	> 50	> 50	> 50	> 50	> 50
C[C@@H]1C(=O)[C@H]2C[C@]1(O)CC1=C2[C@]2(C)CCC[C@](C)(CO)[C@H]2CC1	> 50	> 50	> 50	> 50	> 50	> 50	> 50	> 50	> 50	> 50	> 50	> 50	> 50	> 50
C[C@@H]1C(=O)[C@H]2C[C@]1(O)CC1=C2[C@]2(C)CCCC(C)(C)[C@H]2CC1	> 50	> 50	> 50	> 50	> 50	> 50	> 50	> 50	> 50	> 50	> 50	> 50	> 50	> 50
C=C1[C@@H]2CC(=O)[C@H]3[C@]4(C)CCCC(C)(C)[C@H]4CC[C@]3(C2)[C@@H]1O	> 50	> 50	> 50	> 50	> 50	> 50	> 50	> 50	> 50	> 50	> 50	> 50	> 50	> 50
